Experimental findings from ChEMBL document CHEMBL1135416, “Nonpeptide bradykinin B2 receptor antagonists: conversion of rodent-selective bradyzide analogues into potent, orally-active human bradykinin B2 receptor antagonists” (J Med Chem, 2002) are described below.

Converted amounts (≈) assume the structure as drawn.

In data set [1] the target is T1, B2 bradykinin receptor (Rattus norvegicus, UniProt P25023).
T1 sequence (P25023 whole entry): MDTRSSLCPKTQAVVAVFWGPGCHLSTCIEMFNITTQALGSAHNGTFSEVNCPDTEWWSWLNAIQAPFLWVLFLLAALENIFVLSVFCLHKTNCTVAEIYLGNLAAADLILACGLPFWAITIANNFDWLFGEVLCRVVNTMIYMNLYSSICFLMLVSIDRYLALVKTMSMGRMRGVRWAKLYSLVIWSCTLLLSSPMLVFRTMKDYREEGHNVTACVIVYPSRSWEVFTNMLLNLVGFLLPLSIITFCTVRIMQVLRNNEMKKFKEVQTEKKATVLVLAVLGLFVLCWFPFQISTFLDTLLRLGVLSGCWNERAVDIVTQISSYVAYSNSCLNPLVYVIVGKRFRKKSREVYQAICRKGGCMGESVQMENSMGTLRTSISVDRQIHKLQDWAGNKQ
Put plainly: Inhibition of specific binding of [3H]-BK (1 nM) to rat Bradykinin receptor B2 by 50% in NG108-15 cell membranes. On the set-up: species or system Membrane. Put shortly:
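NG108-15 cell membranes (rodent B2) were diluted to about 0.3 mg/mL protein in 25 mM potassium phosphate pH 6.5 with 1 mM EGTA, 0.1 mM bacitracin, chymostatin and BSA. [3H]BK was 1 nM and nonspecific binding was set with 10 µM BK. Incubation was 60 min at 4 °C, followed by PEI-soaked GF/B filtration, a cold phosphate pH 6.5 wash and scintillation counting. Ki was derived from IC50 (Cheng–Prusoff). Data are mean ± SEM of ≥3 experiments in triplicate.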

For data set [2], the target named is T2, B2 bradykinin receptor (Homo sapiens, UniProt P30411).
T2 sequence (P30411 whole entry): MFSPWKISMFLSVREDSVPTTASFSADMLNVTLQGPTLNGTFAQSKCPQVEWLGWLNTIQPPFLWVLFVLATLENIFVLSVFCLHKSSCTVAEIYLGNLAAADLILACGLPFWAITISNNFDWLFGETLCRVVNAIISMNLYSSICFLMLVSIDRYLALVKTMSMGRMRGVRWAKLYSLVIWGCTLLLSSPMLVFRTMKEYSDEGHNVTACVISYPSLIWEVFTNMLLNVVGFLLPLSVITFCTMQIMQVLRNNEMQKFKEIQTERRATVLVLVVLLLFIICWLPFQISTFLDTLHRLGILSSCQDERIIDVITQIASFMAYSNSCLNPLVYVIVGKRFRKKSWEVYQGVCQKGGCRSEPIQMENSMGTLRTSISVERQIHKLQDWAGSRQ
Description: Displacement of [3H]BK (1 nM) from human Bradykinin receptor B2 expressed in Cos-7 cells. Format: cell-based. A digest of the protocol:
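[3H]BK was 1 nM and nonspecific binding was set with 10 µM BK. Incubation was 60 min at 4 °C, then GF/B filtration, a cold 50 mM Tris pH 7.4 wash and counting. Ki was derived from IC50 (Cheng–Prusoff). Data are mean ± SEM of ≥3 triplicate experiments.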
(In general: Loss of bound radioactivity is the signal in a displacement assay; it reports binding, not function.)

Data set [3] addresses T2, B2 bradykinin receptor. Description: Antagonism of the [Ca2+] efflux actions of the human Bradykinin receptor B2 (WI38 fibroblasts). Format: functional.
For data set [4], the target named is T2, B2 bradykinin receptor. Put plainly: Antagonism of the [Ca2+] efflux actions of the human Bradykinin receptor B2 (SK-N-SH neuroblastoma). Format: functional.
The target of data set [5] is T1, B2 bradykinin receptor. Put plainly: Inhibition of increase in [Ca2+] efflux from NG108-15 cells caused by activation of rat Bradykinin receptor B2. Format: functional, cell-based.
Data set [6] is described as follows: Solubility at pH 7.4. The format is physicochemical. The note with it: buffer.
Data set [7] has as its target T1, B2 bradykinin receptor. Put plainly: Inhibition of Bradykinin receptor B2-mediated contractions of rat uterus smooth muscle. Format: functional, tissue-based.
Data set [8] is filed under the species Rattus norvegicus. Description: Reversal of FCAT-induced mechanical […] in rats. The format is functional. A digest of the protocol: (§1)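 Female Sprague-Dawley rats (100-120 g) under light enflurane received 100 µL FCA into one knee. Three to six days later, each hind paw was placed on a pressure transducer with the uninjected leg bearing 100 g, and the load tolerated by the injected leg was read half-hourly. Compounds were given after three control readings. The response was expressed as % maximal reversal (100% = equal load on both legs).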

For data set [9], the species on record is Rattus norvegicus. Put plainly: Reversal of turpentine-induced mechanical […] in rats. Format: functional. Put shortly:
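Rats received an intraplantar injection of 50 µL turpentine/paraffin (1:1) into the left hind paw. Three days later, compound or vehicle was given orally or iv, and the paw withdrawal threshold (mean of two readings) was taken 1 h later. ED50 was the dose giving 50% of maximum reversal. Efficacy was the maximum reversal as % of the pre-turpentine threshold.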

Data set [10] deals with T2, B2 bradykinin receptor. Put plainly: Antagonism of the [Ca2+] efflux actions of human Bradykinin receptor B2 (WI38 fibroblasts). The format is functional.
Data set [11] addresses T2, B2 bradykinin receptor. Put plainly: Antagonism of the [Ca2+] efflux actions of human Bradykinin receptor B2 (SK-N-SH neuroblastoma). The format is functional.
The species entered for data set [12] is Rattus norvegicus. Put plainly: Duration of action (excess) in FCAT-induced mechanical […] in rats. Format: functional.
Data set [13] is filed under the species Rattus norvegicus. Put plainly: Oral efficacy against FCAT-induced mechanical […] in rats. Format: functional. A digest of the protocol:
as §1

The term Ki denotes a measure of affinity in units of concentration, obtained from inhibition or displacement. Lower therefore signals a stronger hold on the target. In the case of `CN(C)CCCN(C)CCNC(=O)[C@@H]1CCCN1S(=O)(=O)c1ccc(N/N=C(\S)NC(c2ccccc2)c2ccccc2)c([N+](=O)[O-])c1`, the Ki was determined as 0.023 nM at B2 bradykinin receptor [1] and 119 nM at B2 bradykinin receptor [2].
`CN(C)CCCN(C)CCCNC(=O)[C@@H]1CCCN1S(=O)(=O)c1ccc(N/N=C(\S)NC(c2ccccc2)c2ccccc2)c([N+](=O)[O-])c1`: the inhibition constant Ki on B2 bradykinin receptor [1] worked out at 0.31 nM; on B2 bradykinin receptor [2] it was 95 nM.
Consider `CN(C)CCN(C)CCNC(=O)[C@@H]1CCCN1S(=O)(=O)c1ccc(NNC(=O)NC(c2ccccc2)c2ccccc2)c(Cl)c1`, for which the inhibitory constant (Ki) on B2 bradykinin receptor [1] is 7.3 nM.
Regarding `CN(C)CCN(C)CCNC(=O)[C@@H]1CCCN1S(=O)(=O)c1ccc(N/N=C(\S)NC(c2ccccc2Cl)c2ccccc2Cl)c([N+](=O)[O-])c1`, the values for the Ki on B2 bradykinin receptor [1] and on B2 bradykinin receptor [2] were 5.46 nM and 34.1 nM, respectively.
On to `CN(C)CCN(C)CCNC(=O)[C@@H]1CCCN1S(=O)(=O)c1ccc(NNC(=S)NC2c3ccccc3CCc3ccccc32)c([N+](=O)[O-])c1`, for which the inhibition constant Ki at B2 bradykinin receptor [1] was 14.5 nM; at B2 bradykinin receptor [2] it was 4.67 nM.
At B2 bradykinin receptor [2], `CN(C)CCCN(C)CCNC(=O)[C@@H]1CCCN1S(=O)(=O)c1ccc(N/N=C(\S)NC2c3ccccc3-c3ccccc32)c([N+](=O)[O-])c1` had a Ki of 645 nM.
Still for that read-out and setting: as for `CN(C)CCCN(C)CCNC(=O)c1cccn1S(=O)(=O)c1ccc(NNC(=O)NC2c3ccccc3CCc3ccccc32)c(Cl)c1`, the figure is 253 nM.
One may read the IC50 as the concentration that gives 50% inhibition. As usually defined, the solubility is the concentration that dissolves in the medium under given conditions. Higher therefore signals a readily soluble substance. One may read the ED50 as the dose at which the effect has come halfway, by size or by number of responders. For `CN(C)CCCN(C)CCNC(=O)c1cccn1S(=O)(=O)c1ccc(NNC(=O)NC2c3ccccc3CCc3ccccc32)c([N+](=O)[O-])c1`, the IC50 stood at 55 nM against B2 bradykinin receptor [3], 12 nM at B2 bradykinin receptor [4], 141 nM against B2 bradykinin receptor [5] and 1.9 nM on B2 bradykinin receptor [7]. Moreover, the values for the Ki on B2 bradykinin receptor [1] and at B2 bradykinin receptor [2] were 176 nM and 2.79 nM, respectively. Moreover, the solubility in [6] was found to be 400 µg/mL (≈ 569 µM). Further, the ED50 in the data set filed under Rattus norvegicus [8] worked out at 0.027 µmol/kg; in the data set listed under Rattus norvegicus [9], 0.32 µmol/kg.
With `CN(C)CCN(C)CCNC(=O)c1cccn1S(=O)(=O)c1ccc(N/N=C(\S)NC2c3ccccc3CCc3ccccc32)c([N+](=O)[O-])c1`, the results for the Ki on B2 bradykinin receptor [1] and on B2 bradykinin receptor [2] were 64.5 nM and 1.47 nM, respectively.
As for `CN(C)CCCN(C)CCNC(=O)[C@@H]1CCCN1S(=O)(=O)c1ccc(NNC(=O)NC2c3ccccc3CCc3ccccc32)c([N+](=O)[O-])c1`, the IC50 stood at 17 nM on B2 bradykinin receptor [10], 105 nM at B2 bradykinin receptor [5], 91 nM against B2 bradykinin receptor [11] and 2.4 nM at B2 bradykinin receptor [7]. Also, the Ki was 10.7 nM at B2 bradykinin receptor [1] and 0.79 nM on B2 bradykinin receptor [2]. In addition, the ED50 in the data set listed under Rattus norvegicus [8] was found to be 0.043 µmol/kg; in the data set listed under Rattus norvegicus [9] it was 0.11 µmol/kg.
With `CN(C)CCN(C)CCNC(=O)c1cccn1S(=O)(=O)c1ccc(NNC(=S)NC(c2ccccc2)c2ccccc2)c([N+](=O)[O-])c1`, the Ki at B2 bradykinin receptor [2] was 237 nM.
In the case of `CN(C)CCN(C)CCNC(=O)[C@@H]1CCCN1S(=O)(=O)c1ccc(NNC(=S)NC(c2ccccc2)c2ccccc2)c([N+](=O)[O-])c1`, the Time in the data set listed under Rattus norvegicus [12] is 4 h. The compound further registered a Ki at B2 bradykinin receptor [2] of 772 nM. It took a dose of 0.84 µmol/kg to reach the 50% effect level in the data set filed under Rattus norvegicus [13] (ED50).
With `CN(C)CCN(C)CCNC(=O)[C@H]1CCCN1S(=O)(=O)c1ccc(NNC(=S)NC(c2ccccc2)c2ccccc2)c([N+](=O)[O-])c1`, on B2 bradykinin receptor [2], affinity was put at a Ki of 1430 nM.
